Screening results as filed in PubChem BioAssay.
M4 antag = human M4 muscarinic receptor antagonists, primary screen, CHO cells, Fluo-8 calcium fluorescence. inhibition, % at 3 µM. AID 624125, 2012. Muscarinic acetylcholine receptor M4 (Homo sapiens), P08173. 0.73% of 360,000 active. CHO-hM4 cells, ACh EC80;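 active means inhibition above its plate's cutoff, the mean inhibition of sample wells plus 3 SD, cut at about 27% in these data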;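 further: 0% = acetylcholine EC80 with DMSO and 100% = DMSO without agonist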
M5 antag = human M5 muscarinic receptor antagonists, primary screen, CHO cells, Fluo-8 calcium fluorescence; Muscarinic acetylcholine receptor M5 (Homo sapiens), P08912; inhibition, % at 3 µM; CHO-hM5 cells, ACh EC80; 0.59% of 360,000 active;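 active means inhibition above a per-plate cutoff, the mean of that plate's test compounds plus 3 SD, cut at about 27% in these data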;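 further: 0% = acetylcholine EC80 with DMSO and 100% = DMSO without agonist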
Target sequence (P08912 whole entry, looked up): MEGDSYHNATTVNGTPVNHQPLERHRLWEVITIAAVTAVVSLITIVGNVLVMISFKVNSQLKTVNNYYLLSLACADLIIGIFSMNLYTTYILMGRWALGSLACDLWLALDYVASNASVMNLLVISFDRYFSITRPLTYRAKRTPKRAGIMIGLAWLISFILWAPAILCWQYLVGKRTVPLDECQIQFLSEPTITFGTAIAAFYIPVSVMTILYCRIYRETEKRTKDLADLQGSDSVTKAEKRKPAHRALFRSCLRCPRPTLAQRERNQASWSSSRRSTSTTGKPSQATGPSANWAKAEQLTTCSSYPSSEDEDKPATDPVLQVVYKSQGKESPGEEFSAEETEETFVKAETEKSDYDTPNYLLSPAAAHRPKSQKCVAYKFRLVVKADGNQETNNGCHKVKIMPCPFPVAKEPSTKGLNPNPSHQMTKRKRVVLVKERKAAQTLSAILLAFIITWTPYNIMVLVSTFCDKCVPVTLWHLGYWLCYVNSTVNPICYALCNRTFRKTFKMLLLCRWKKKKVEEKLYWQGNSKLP
M5 PAM = human M5 muscarinic receptor positive allosteric modulators, primary screen, CHO-K1 cells, Fluo-8 calcium fluorescence. CHO-K1 hM5, ACh EC20 PAM; 0% = ACh EC20, 100% = ACh EC100. 0.3% of 360,000 active. activation, % at 3 µM. AID 624038, 2012. Muscarinic acetylcholine receptor M5 (Homo sapiens), P08912;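 active means activation above the run cutoff, the mean activation of all test compounds plus 3 SD, cut at about 18% in these data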
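Replicates: One well per compound, no replicates | System: Human M5 receptor in CHO-K1 cells | Benchmarks: Low control EC20 acetylcholine (0%), high control EC100 acetylcholine (100%) | Probe or stimulus: Acetylcholine, EC20 level | Times: Fluo-8 loading 80 min at 37 °C plus 30 min room temperature | Signal: Intracellular calcium via Fluo-8 fluorescence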
CHRM5 agonist = human M5 muscarinic receptor agonists, primary screen, CHO-K1 cells, Fluo-8 calcium fluorescence. 0.19% of 360,000 active. activation, % at 3 µM. AID 624037, 2012. CHO-K1 hM5 cells; 0% DMSO wells, 100% maximal acetylcholine response. Muscarinic acetylcholine receptor M5 (Homo sapiens), P08912;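 active means activation above the run's mean over test compounds plus 3 SD, cut at about 23% in these data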;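 further: signal is peak over basal fluorescence ratio across the kinetic read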
M4 PAM = human M4 muscarinic receptor positive allosteric modulators, primary screen, CHO-K1 cells, Fluo-8 calcium fluorescence; CHO-K1 hM4/Gqi5, ACh EC20; 0% = ACh EC20, 100% = maximal ACh; Muscarinic acetylcholine receptor M4 (Homo sapiens), P08173; AID 624126, 2012; activation, % at 3 µM; 0.4% of 360,000 active;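 active means activation above its plate's cutoff, the mean activation of sample wells plus 3 SD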
CHRM4 agonist = human M4 muscarinic receptor agonists, primary screen, CHO-K1 cells, Fluo-8 calcium fluorescence; 0.14% of 360,000 active; activation, % at 3 µM; Muscarinic acetylcholine receptor M4 (Homo sapiens), P08173; CHO-K1 hM4/Gqi5; vehicle 0%, full acetylcholine response 100%;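 active means activation above the run mean over all test wells plus 3 SD, cut at about 32% in these data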;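 further: peak over basal fluorescence ratio per well then scaled between controls; 0% = DMSO wells and 100% = acetylcholine at EC100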
* = called active by the depositor. This is a sample that favours compounds with a hit; in the whole collection about 1.8% have one here.

SMILES	M4 antag	M5 antag	M5 PAM	CHRM5 agonist	M4 PAM	CHRM4 agonist
C/C(=N/NC(=O)c1cc(-c2ccccc2)nc2c(Cl)cccc12)c1cccnc1	-3.5	-11.0	24.9*	3.9	25.6*	1.8
CN(C)c1ccc(C=c2c3ccccc3n3c2c2ccccc2[n+]3C)cc1	32.5*	21.9	-8.6	-6.8	-7.6	3.7
Cc1sc2ncn(CC(=O)N3CCOCC3)c(=O)c2c1-c1ccccc1	-8.7	17.5	25.1*	7.7	16.1	0.6
CN(CC1COc2ccccc2O1)C(=O)c1cc(COc2c(F)cccc2F)on1 (configuration not stated)	-8.1	5.7	-2.3	-3.9	2.7	5.7
C=C(C)COc1ccc(-c2ncnc(C(F)(F)F)c2-c2ccccc2)c(O)c1	26.7*	16.8	-13.9	-5.6	-12.4	3.0
CCOC(=O)C1=C(C)N(CCO)C(=O)NC1c1ccccc1 (configuration not stated)	-5.5	-1.6	19.5*	1.4	8.6	-0.2
COC(=O)Nc1nncs1	0.4	0.1	4.2	-0.1	-8.8	-0.7
COc1ccc(OCC(=O)N/N=C/c2ccc(N(C)C)cc2)cc1	-2.6	20.5	-4.2	-2.4	21.6*	1.0
CCCCn1c(=O)[nH]c2nc3cc(N)ccc3nc2c1=O	22.3	15.7	-10.9	21.8	-24.0	56.7*
O=C(CCc1nnc(CCCCc2ccccc2)o1)NCCN1CCCCC1=O	-0.2	6.3	-2.0	-1.5	-8.7	0.8
NS(=O)(=O)c1ccc(S(=O)(=O)NCCc2ccccc2)cc1	11.9	-2.6	-0.5	-1.5	-6.7	0.9
CCOC(=O)C1CN(S(=O)(=O)c2ccc(C)cc2)C1	-8.9	-4.0	19.6*	-7.0	1.9	0.6
O=C(CN1C(=O)NC2(CCCCC2)C1=O)Nc1cccc2ncccc12	-24.6	8.0	-8.2	1.4	24.0*	0.3
Cc1ccc(NC(=O)Cn2nc(C(=O)O)c3ccccc3c2=O)c([N+](=O)[O-])c1	-7.9	9.3	-1.8	-1.7	-2.4	1.6
CC1CCCCC1n1c(-c2cccnc2)n[nH]c1=S (configuration not stated)	-10.3	-6.0	3.2	-14.7	6.6	1.3
O=C(COc1coc(CN2CCN(c3cccc(Cl)c3)CC2)cc1=O)NC1CCCC1	-8.1	6.0	-2.7	4.4	11.3	3.7
COc1ccc(CC(=O)NC(=S)Nc2cccc(CO)c2)cc1	1.1	-7.2	4.2	31.1*	2.5	15.1
COc1ccc(C(=O)c2c(C)c3cc(C)ccc3n2CC(O)CN2CCOCC2)cc1 (configuration not stated)	-8.7	-17.8	11.0	-1.8	9.2	2.5
CN(C)S(=O)(=O)c1ccc(Cl)c(C(=O)Nc2ccccc2[N+](=O)[O-])c1	-14.2	-3.0	4.3	-1.7	-0.1	3.6
Oc1ccc(Cl)cc1/C=N/c1nccs1	6.8	-3.8	-0.7	-1.7	4.0	1.0
O=S(=O)(c1ccc(NC(=S)Nc2ccccc2)cc1)N1CCOCC1	-11.9	-1.2	24.4*	-3.1	29.1*	1.3
CCN(CCCNC(=O)CNC(=O)c1nn(-c2ccc(OC)cc2)c(=O)c2ccccc12)c1cccc(C)c1	12.0	29.1*	-10.8	-4.1	-24.5	11.5
COc1ccccc1Nc1nc(N)nc(CN2CCN(Cc3ccccc3)CC2)n1	11.3	4.3	-4.2	-1.1	-3.8	0.1
CN(C(=O)c1cccc(NC(=O)Cc2ccc(NC(=O)C3CCN(C(=O)C4CC4)CC3)cc2)c1)C1CCCC1	1.8	-6.5	5.2	0.3	0.4	0.9
Cc1scc(C(=O)NCc2ccco2)c1-c1ccccc1	-6.0	-6.8	3.5	-2.7	42.0*	0.2
SMILES	M4 antag	M5 antag	M5 PAM	CHRM5 agonist	M4 PAM	CHRM4 agonist
CCOC(=O)c1ccc(NC(=O)c2ncn3c2C(=O)NC[C@H]3C)cc1	-16.7	0.9	0.4	-0.2	10.6	1.2
CC(C)(C(=O)N1CCC1(C)C(=O)NC1Cc2ccccc2C1)c1ccccc1 (configuration not stated)	-9.8	-3.0	-0.9	0.1	-0.9	3.5
CCN(CCn1cccn1)C(=O)CCc1nnc(CCCc2ccccc2)o1	7.2	8.4	-9.3	-1.7	-2.8	1.5
COc1cc(/C=C/C(=O)OCC(=O)c2ccc(OC(F)F)cc2)ccc1O	1.1	3.8	-10.3	27.0*	-2.6	11.7
c1ccc(-n2ncc3c(NCC4CCCO4)ncnc32)cc1 (configuration not stated)	-1.4	14.6	-16.8	-4.9	-4.2	4.2
CCOC(=O)CSc1nc(N)nc(C)c1Cl	6.8	27.1*	-19.1	-10.1	-7.3	2.1
CN1CCN(c2ccccc2NC(=O)C(Cc2ccccc2)n2cccc2)CC1 (configuration not stated)	31.9*	1.4	-3.2	-2.1	-12.5	6.0
CN(C)c1ccc(/C=C/C(=O)c2cccc(Br)c2)cc1	63.1*	56.8*	-23.8	78.0*	-18.1	349.2*
O=C(O)Cc1cn(Cc2cccc(Cl)c2)c2ccccc12	-2.3	3.6	1.6	-1.8	25.9*	2.7
COC(=O)c1c(NC(C)=O)sc(C)c1C	0.8	-5.2	8.8	-5.8	-2.3	0.1
CC1(C(=O)Nc2cccc3ccccc23)CC1(Br)Br (configuration not stated)	15.6	31.3*	-29.1	-10.2	-45.1	10.4
CCc1cc(=O)oc2cc(C)cc(OCC(=O)NC(Cc3c[nH]c4ccc(O)cc34)C(=O)O)c12 (configuration not stated)	-19.7	-2.9	3.5	3.2	20.8*	0.1
O=C(C1CC1)N1CCN(c2ccc(O)cc2)CC1	-6.9	10.6	1.0	-1.2	5.0	1.1
CC(=O)Nc1ccc(CN2CCN(C3CCCCC3)C(CCO)C2)cc1 (configuration not stated)	14.9	6.8	-4.5	-14.1	-34.7	-0.1
COC(=O)c1ccc(CN2CCN(C3CCCCC3)C(CCO)C2)cc1 (configuration not stated)	60.5*	-7.6	7.2	-21.2	-50.3	0.1
